Assay results: ChEMBL document CHEMBL2163287, “Nitro seco analogues of the duocarmycins containing sulfonate leaving groups as hypoxia-activated prodrugs for cancer therapy” (J Med Chem, 2012)
pIC50: −log10 of the molar value. Active and inactive are the calls of the source. The calls are words filed in the database; no cut-off is given here.

Legend:
HT-29 [1] = test: Cytotoxicity against human HT-29 cells under oxic condition assessed as inhibition of cell proliferation after 4 hrs by SRB method; assay type: functional, cell-based; settings: HT-29, 4 h
Summary of the method: (§1)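 Log-phase monolayers were exposed 4 h under 20% O₂ or anoxia (<20 ppm O₂), then stained with sulforhodamine B 5 days later. IC50, interpolated as the concentration reducing cell density to 50% of same-plate controls, is given as mean of 3−9 experiments. HCR = IC50(oxic)/IC50(hypoxic), taken as the mean of intraexperiment ratios from 3−6 experiments.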

HT-29 [2] = test: Cytotoxicity against human HT-29 cells under hypoxic condition assessed as inhibition of cell proliferation after 4 hrs by SRB method; assay type: functional, cell-based; settings: HT-29, 4 h; summary of the method: as §1
SiHa [3] = test: Cytotoxicity against human SiHa cells under hypoxic condition assessed as inhibition of cell proliferation after 4 hrs; assay type: functional, cell-based
Summary of the method: (§2)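 Log-phase monolayers were exposed to drug for 4 h, aerobic (20% O2) for line 5 and anoxic (<20 ppm O2) for line 4. Cell density was read by sulforhodamine B staining 5 days later. IC50 was interpolated as the concentration reducing density to 50% of same-plate controls; mean ± SEM of 3–9 experiments.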

SiHa [4] = test: Cytotoxicity against human SiHa cells under oxic condition after 4 hrs by clonogenic assay; assay type: functional, cell-based
Summary of the method: (§3)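 Cells were exposed to drug in duplicate for 4 h at 37 °C, either aerobic (95% air, 5% CO₂) or in an anaerobic chamber (<0.001% O₂). Medium was αMEM + 10% FCS with added glucose (final 17 mmol/L) and 200 μmol/L 2′-deoxycytidine. Cells were then trypsinized and plated; colonies >50 cells were counted after 14 days (methylene blue). C10 = concentration giving 10% survival vs controls; HCR = C10(oxic)/C10(hypoxic).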

HT-29 [5] = test: Ratio of IC50 for human HT-29 cells under oxic condition to IC50 for human HT-29 cells under hypoxic condition; assay type: functional; summary of the method: as §1
SiHa [6] = test: Cytotoxicity against human SiHa cells under oxic condition assessed as inhibition of cell proliferation after 4 hrs; assay type: functional, cell-based; summary of the method: as §2
SiHa [7] = test: Cytotoxicity against human SiHa cells under hypoxic condition assessed as after 4 hrs by clonogenic assay; assay type: functional, cell-based; summary of the method: as §3
SiHa [8] = test: Antitumor activity against human SiHa cells xenografted in immunocompromized gamma irradiated mouse assessed as log cell kill at 42 umol/kg, iv tumor excised post 18 hrs followed by culturing for 14 days under hypoxic condition; assay type: functional
Summary of the method: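 Male immunocompromised mice bearing subcutaneous tumours (10^7 cultured cells), randomized at 8–10 mm mean diameter. Compound in PBS with 4 equiv sodium bicarbonate given iv (tail vein), alone or 5 min after 15 Gy whole-body cobalt-60 γ-irradiation, which sterilizes oxygenated cells. Tumours excised 18 h after dosing and plated for clonogens for 14 days. n = 3 (vehicle or compound alone) or 5 (irradiated groups).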

SiHa [9] = test: Antitumor activity against human SiHa cells xenografted in immunocompromized mouse assessed as number of colony forming cells per gram of tumor tissue at 42 umol/kg, iv tumor excised post 18 hrs followed by culturing for 14 days; assay type: functional
Summary of the method: (§4)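 SiHa tumours grown subcutaneously in male mice from 10⁷ cultured cells; randomized at 8−10 mm mean diameter. Compound in phosphate-buffered saline with 4 equiv sodium bicarbonate, given via tail vein at the stated dose, alone or 5 min after 15 Gy whole-body cobalt-60 γ irradiation. Tumours excised 18 h after dosing, cells cultured 14 days for clonogens. Groups of 3 (drug alone) or 5 (radiation + drug).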

SiHa [10] = test: Antitumor activity against human SiHa cells xenografted in immunocompromized gamma irradiated mouse assessed as number of colony forming cells per gram of tumor tissue at 42 umol/kg, iv tumor excised post 18 hrs followed by culturing for 14 days; assay type: functional; summary of the method: as §4
NCI-H460 = test: Toxicity in human H460 cells xenografted immunocompromized mouse at 75 umol/kg, iv; settings: in vivo

Row | Compound | pIC50 (HT-29 [1]) | pIC50 (HT-29 [2]) | pIC50 (SiHa [3]) | Activity (SiHa [4]) | Ratio IC50 (HT-29 [5]) | pIC50 (SiHa [6]) | Activity (SiHa [7]) | LCK (SiHa [8]) | log10cfu (SiHa [9]) | log10cfu (SiHa [10]) | Activity (NCI-H460)
1 | COc1ccc(/C=C/C(=O)N2CC(COS(=O)(=O)Cc3ccccc3)c3c2cc([N+](=O)[O-])c2cc(C#N)ccc32)cc1O (stereo not given) | 5.47 | 6.21 | 7.72 | Active | 5.4 | 6.24 | Active |  |  |  | 
2 | CN(C)CCOc1ccc2[nH]c(C(=O)N3CC(COS(C)(=O)=O)c4c3cc([N+](=O)[O-])c3cc(S(=O)(=O)NCCO)ccc43)cc2c1 (stereo not given) | 4.89 | 5.66 | 6.42 |  | 7.4 | 5.39 |  |  |  |  | 
3 | COc1ccc(/C=C/C(=O)N2CC(COS(C)(=O)=O)c3c2cc([N+](=O)[O-])c2cc(S(=O)(=O)NCCO)ccc32)cc1 (stereo not given) | 4.59 | 5.39 | 6.49 |  | 31 | 4.96 |  |  |  |  | 
4 | CN(C)CCOc1ccc2[nH]c(C(=O)N3CC(COS(=O)(=O)Cc4ccccc4)c4c3cc([N+](=O)[O-])c3cc(S(=O)(=O)NCCO)ccc43)cc2c1 (stereo not given) | 4.42 | 5.41 | 7.26 |  | 9.7 | 5.35 |  |  |  |  | 
5 | COc1cc2cc(C(=O)N3CC(CCl)c4c3cc([N+](=O)[O-])c3cc(S(=O)(=O)NCCOP(=O)(O)O)ccc43)[nH]c2c(OC)c1OC (stereo not given) |  |  |  |  |  |  |  | 0.54 |  |  | 
6 | O=C(c1cc2cc(OCCN3CCOCC3)ccc2[nH]1)N1CC(COS(=O)(=O)Cc2ccccc2)c2c1cc([N+](=O)[O-])c1cc(S(=O)(=O)NCCOP(=O)(O)O)ccc21 (stereo not given) |  |  |  |  |  |  |  | 0.34 | 7.08 | 4.76 | 
7 | COc1cc2cc(C(=O)N3CC(COS(=O)(=O)Cc4ccccc4)c4c3cc([N+](=O)[O-])c3cc(C(=O)NCCO)ccc43)[nH]c2c(OC)c1OC (stereo not given) | 4.82 | 6.21 | 6.80 |  | 13 | 6.05 |  |  |  |  | 
8 | COc1cc2cc(C(=O)N3CC(COS(C)(=O)=O)c4c3cc([N+](=O)[O-])c3cc(S(=O)(=O)NCCO)ccc43)[nH]c2c(OC)c1OC (stereo not given) | 4.85 | 4.85 | 5.68 |  | 8.6 | 5.20 |  |  |  |  | 
9 | COc1ccc(/C=C/C(=O)N2CC(COS(=O)(=O)Cc3ccccc3)c3c2cc([N+](=O)[O-])c2cc(S(=O)(=O)NCCOP(=O)(O)O)ccc32)cc1 (stereo not given) |  |  |  |  |  |  |  | 0.78 | 6.74 | 4.32 | 
10 | COc1cc2cc(C(=O)N3CC(COS(=O)(=O)Cc4ccccc4)c4c3cc([N+](=O)[O-])c3cc(C#N)ccc43)[nH]c2c(OC)c1OC (stereo not given) | 5.59 | 7.37 | 7.59 |  | 94 | 6.19 |  |  |  |  | 
11 | COc1cc2cc(C(=O)N3CC(COS(=O)(=O)Cc4ccccc4)c4c3cc([N+](=O)[O-])c3cc(S(=O)(=O)NCCOP(=O)(O)O)ccc43)[nH]c2c(OC)c1OC (stereo not given) |  |  |  |  |  |  |  | 2.71 | 6.53 | 2.39 | 
12 | O=C(c1cc2cc(OCCN3CCOCC3)ccc2[nH]1)N1CC(COS(=O)(=O)Cc2ccccc2)c2c1cc([N+](=O)[O-])c1cc(S(=O)(=O)NCCO)ccc21 (stereo not given) | 4.30 | < 4.70 | 7.41 |  | <2.5 | 4.64 |  |  |  |  | 
13 | CN(C)CCOc1ccc2[nH]c(C(=O)N3CC(COS(=O)(=O)Cc4ccccc4)c4c3cc([N+](=O)[O-])c3cc(C(N)=O)ccc43)cc2c1 (stereo not given) | 5.66 | 7.42 | 6.92 |  | 58 | 6.28 |  |  |  |  | 
14 | NC(=O)c1ccc2c3c(cc([N+](=O)[O-])c2c1)N(C(=O)c1cc2cc(OCCOP(=O)(O)O)ccc2[nH]1)CC3COS(=O)(=O)Cc1ccccc1 (stereo not given) |  |  |  |  |  |  |  | 0.37 | 6.91 | 5.09 | Non-toxic
15 | COc1ccc(/C=C/C(=O)N2CC(COS(C)(=O)=O)c3c2cc([N+](=O)[O-])c2cc(S(=O)(=O)NCCOP(=O)(O)O)ccc32)cc1 (stereo not given) |  |  |  |  |  |  |  | 0.71 | 7.09 | 4.75 | Non-toxic
16 | COc1cc2cc(C(=O)N3CC(COS(=O)(=O)Cc4ccccc4)c4c3cc([N+](=O)[O-])c3cc(C(=O)NCCOP(=O)(O)O)ccc43)[nH]c2c(OC)c1OC (stereo not given) |  |  |  |  |  |  |  | 1.78 | 6.71 | 3.62 | Non-toxic
17 | CN(C)CCOc1ccc2[nH]c(C(=O)N3CC(COS(C)(=O)=O)c4c3cc([N+](=O)[O-])c3cc(S(=O)(=O)NCCOP(=O)(O)O)ccc43)cc2c1 (stereo not given) |  |  |  |  |  |  |  | 0.33 | 7.18 | 4.65 | Non-toxic
18 | CN(C)CCOc1ccc2[nH]c(C(=O)N3CC(COS(=O)(=O)Cc4ccccc4)c4c3cc([N+](=O)[O-])c3cc(S(N)(=O)=O)ccc43)cc2c1 (stereo not given) | 5.80 | 7.05 | 7.35 |  | 18 | 6.43 |  |  |  |  | 
19 | CN(C)CCOc1ccc2[nH]c(C(=O)N3CC(COS(=O)(=O)Cc4ccccc4)c4c3cc([N+](=O)[O-])c3cc(C(=O)NCCOP(=O)(O)O)ccc43)cc2c1 (stereo not given) |  |  |  |  |  |  |  | 0.98 | 6.92 | 4.42 | Non-toxic
20 | CN(C)CCOc1ccc2[nH]c(C(=O)N3CC(CCl)c4c3cc([N+](=O)[O-])c3cc(C(=O)NCCO)ccc43)cc2c1 (stereo not given) | 4.92 | 6.96 | 6.62 |  | 485 | 5.38 |  |  |  |  | 
21 | CN(C)CCOc1ccc2[nH]c(C(=O)N3CC(CCl)c4c3cc([N+](=O)[O-])c3cc(C(=O)NCCOP(=O)(O)O)ccc43)cc2c1 (stereo not given) |  |  |  |  |  |  |  | 2.21 | 6.56 | 3.11 | 
22 | COc1cc2cc(C(=O)N3CC(COS(=O)(=O)Cc4ccccc4)c4c3cc([N+](=O)[O-])c3cc(S(=O)(=O)NCCO)ccc43)[nH]c2c(OC)c1OC (stereo not given) | 5.08 | 6.44 | 6.96 |  | 23 | 6.03 |  |  |  |  | 
23 | COc1ccc(/C=C/C(=O)N2CC(COS(=O)(=O)Cc3ccccc3)c3c2cc([N+](=O)[O-])c2cc(S(=O)(=O)NCCO)ccc32)cc1 (stereo not given) | 4.33 | 6.02 | 6.43 |  | 50 | 5.14 |  |  |  |  | 
24 | N#Cc1ccc2c3c(cc([N+](=O)[O-])c2c1)N(C(=O)c1cc2cc(OCCO)ccc2[nH]1)CC3COS(=O)(=O)Cc1ccccc1 (stereo not given) | 5.60 | 6.31 | 7.46 |  | 5.2 | 6.15 |  |  |  |  | 
25 | CN(C)CCOc1ccc2[nH]c(C(=O)N3CC(COS(=O)(=O)Cc4ccccc4)c4c3cc([N+](=O)[O-])c3cc(C(=O)NCCO)ccc43)cc2c1 (stereo not given) | 5.37 | 6.24 | 6.68 | Active | 12 | 5.64 | Active |  |  |  | 
26 | COc1cc2cc(C(=O)N3CC(CCl)c4c3cc([N+](=O)[O-])c3cc(C(=O)NCCO)ccc43)[nH]c2c(OC)c1OC (stereo not given) | 5.24 | 5.49 |  |  | 1.7 |  |  |  |  |  | 
27 | COc1ccc(/C=C/C(=O)N2CC(COS(=O)(=O)Cc3ccccc3)c3c2cc([N+](=O)[O-])c2cc(C(N)=O)ccc32)cc1O (stereo not given) | 5.34 | 6.37 | 7.02 | Active | 21 | 5.68 | Active |  |  |  | 
28 | CN(C)CCOc1ccc2[nH]c(C(=O)N3CC(COS(=O)(=O)Cc4ccccc4)c4c3cc([N+](=O)[O-])c3cc(S(=O)(=O)NCCOP(=O)(O)O)ccc43)cc2c1 (stereo not given) |  |  |  |  |  |  |  | 0.18 | 6.92 | 4.92 | 
